# Results published in ChEMBL document CHEMBL1149315, “Insertion of an aspartic acid moiety into cyclic pseudopeptides: synthesis and biological characterization of potent antagonists for the human Tachykinin NK-2 receptor” (J Med Chem, 2004).
# Assays:
# [1] = biological target: T1, Substance-K receptor (Homo sapiens, UniProt P21452); assay: Displacement of [125I]neurokinin A from human NK2 receptor expressed in CHOK1 cells; format: cell-based, CHO-K1
# T1 sequence (P21452 whole entry): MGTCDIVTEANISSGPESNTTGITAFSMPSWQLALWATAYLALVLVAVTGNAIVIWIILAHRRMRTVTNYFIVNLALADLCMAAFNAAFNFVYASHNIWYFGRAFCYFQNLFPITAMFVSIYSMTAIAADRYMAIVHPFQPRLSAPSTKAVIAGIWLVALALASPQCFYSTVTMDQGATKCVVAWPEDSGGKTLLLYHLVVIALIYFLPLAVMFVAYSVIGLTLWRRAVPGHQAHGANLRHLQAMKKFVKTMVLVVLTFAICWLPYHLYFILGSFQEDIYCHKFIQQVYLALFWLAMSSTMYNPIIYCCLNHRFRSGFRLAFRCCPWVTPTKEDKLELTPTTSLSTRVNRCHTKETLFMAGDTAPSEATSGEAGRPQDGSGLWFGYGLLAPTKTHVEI
# In short: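 Competition binding was run on membranes of cells stably transfected with the human receptor: U-373MG for NK-1, CHO-K1 for NK-2 and NK-3. NK-1 used [3H][Sar9]SP sulfone at 1.2 nM. Affinity is given as pKi (−log Ki).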
# [2] = biological target: T2, Substance-K receptor (Rattus norvegicus) (UniProt P16610); assay: Antagonist activity at NK2 receptor in rat urinary bladder assessed as effect on beta-Ala8]NKA(4-10)-induced mechanical activity; format: functional; conditions: filed as antagonist
# T2 sequence (whole entry): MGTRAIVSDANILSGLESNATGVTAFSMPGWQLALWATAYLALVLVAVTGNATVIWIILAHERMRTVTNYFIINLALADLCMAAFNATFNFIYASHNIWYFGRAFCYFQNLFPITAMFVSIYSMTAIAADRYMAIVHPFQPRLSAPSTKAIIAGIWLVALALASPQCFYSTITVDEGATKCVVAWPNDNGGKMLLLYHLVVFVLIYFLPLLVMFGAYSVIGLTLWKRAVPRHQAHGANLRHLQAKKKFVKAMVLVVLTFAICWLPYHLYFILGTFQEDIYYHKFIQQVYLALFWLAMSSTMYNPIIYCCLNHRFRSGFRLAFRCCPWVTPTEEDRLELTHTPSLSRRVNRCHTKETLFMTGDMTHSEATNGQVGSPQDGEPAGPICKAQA
# In short: (§1)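 Isolated smooth muscle strips were held in oxygenated (96% O2/4% CO2) Krebs–Henseleit at NaCl 119, NaHCO3 25, KH2PO4 1.2, MgSO4 1.5, CaCl2 2.5, KCl 4.7 and glucose 11 mM. Cumulative agonist concentration–response curves were run after 15 min antagonist incubation. pKB = log(dose ratio − 1) − log[antagonist], as the mean of individual values.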
# [3] = biological target: T3, Substance-K receptor (Oryctolagus cuniculus) (UniProt P79218); assay: Antagonist activity at NK2 receptor in rabbit pulmonary artery assessed as effect on neurokinin A-induced mechanical activity; format: functional; conditions: filed as antagonist; in short: as §1
# T3 sequence (whole entry): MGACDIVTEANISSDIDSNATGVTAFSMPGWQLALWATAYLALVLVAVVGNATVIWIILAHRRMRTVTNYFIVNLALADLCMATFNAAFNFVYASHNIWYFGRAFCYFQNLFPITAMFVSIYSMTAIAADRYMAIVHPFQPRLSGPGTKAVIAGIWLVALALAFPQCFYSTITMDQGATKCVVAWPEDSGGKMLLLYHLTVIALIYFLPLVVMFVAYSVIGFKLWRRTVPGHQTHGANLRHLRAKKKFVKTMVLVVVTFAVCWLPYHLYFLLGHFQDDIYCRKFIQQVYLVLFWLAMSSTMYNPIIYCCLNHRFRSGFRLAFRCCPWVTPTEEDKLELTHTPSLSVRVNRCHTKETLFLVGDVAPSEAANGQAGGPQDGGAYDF
Structure (SMILES),Ki [1],pKb [2],pKb [3]
NC(=O)C1CCN(CC(=O)N[C@@H]2CC(=O)N[C@@H](Cc3c[nH]c4ccccc34)C(=O)N[C@@H](Cc3ccccc3)C(=O)N[C@H](Cc3ccccc3)CNC2=O)CC1,0.501 nM (antagonist),9.2,
O=C1C[C@@H](NC(=O)CN2CC[S+]([O-])CC2)C(=O)NC[C@@H](Cc2ccccc2)NC(=O)[C@H](Cc2ccccc2)NC(=O)[C@H](Cc2c[nH]c3ccccc23)N1,0.316 nM (antagonist),8.7,
CS(=O)(=O)N1CCN([C@@H]2CC(=O)N[C@@H](Cc3c[nH]c4ccccc34)C(=O)N[C@@H](Cc3ccccc3)C(=O)N[C@H](Cc3ccccc3)CNC2=O)CC1,3.16 nM (antagonist),9.3,
CC(=O)N1CCN([C@@H]2CC(=O)N[C@@H](Cc3c[nH]c4ccccc34)C(=O)N[C@@H](Cc3ccccc3)C(=O)N[C@H](Cc3ccccc3)CNC2=O)CC1,0.126 nM (antagonist),9.6,
O=C1CCC(=O)N[C@@H](Cc2c[nH]c3ccccc23)C(=O)N[C@@H](Cc2ccccc2)C(=O)N[C@H](Cc2ccccc2)CN1,,8.3,
O=C1C[C@H](NC2CCOCC2)C(=O)N[C@@H](Cc2c[nH]c3ccccc23)C(=O)N[C@@H](Cc2ccccc2)C(=O)N[C@H](Cc2ccccc2)CN1,6.31 nM (antagonist),7.8,
NC1CCN([C@@H]2CC(=O)N[C@@H](Cc3c[nH]c4ccccc34)C(=O)N[C@@H](Cc3ccccc3)C(=O)N[C@H](Cc3ccccc3)CNC2=O)CC1,5.01 nM (antagonist),8.5,
CN1CCN(CC(=O)N[C@@H]2CC(=O)N[C@@H](Cc3c[nH]c4ccccc34)C(=O)N[C@@H](Cc3ccccc3)C(=O)N[C@H](Cc3ccccc3)CNC2=O)CC1,1.58 nM (antagonist),8.5,
O=C1C[C@@H](NC2CCOCC2)C(=O)N[C@@H](Cc2c[nH]c3ccccc23)C(=O)N[C@@H](Cc2ccccc2)C(=O)N[C@H](Cc2ccccc2)CN1,7.94 nM (antagonist),7.4,
CN1CCN([C@@H]2CC(=O)N[C@@H](Cc3c[nH]c4ccccc34)C(=O)N[C@@H](Cc3ccccc3)C(=O)N[C@H](Cc3ccccc3)CNC2=O)CC1,0.398 nM (antagonist),9.2,
CN(C1CCOCC1)[C@@H]1CC(=O)N[C@@H](Cc2c[nH]c3ccccc23)C(=O)N[C@@H](Cc2ccccc2)C(=O)N[C@H](Cc2ccccc2)CNC1=O,0.158 nM (antagonist),8.8,
O=C1C[C@@H](N2CCC(N3CCCCC3)CC2)C(=O)NC[C@@H](Cc2ccccc2)NC(=O)[C@H](Cc2ccccc2)NC(=O)[C@H](Cc2c[nH]c3ccccc23)N1,0.2 nM (antagonist),8.9,
CS(=O)(=O)N1CCC(N[C@@H]2CC(=O)N[C@@H](Cc3c[nH]c4ccccc34)C(=O)N[C@@H](Cc3ccccc3)C(=O)N[C@H](Cc3ccccc3)CNC2=O)CC1,0.0631 nM (antagonist),9.5,
NS(=O)(=O)N1CCC(N[C@@H]2CC(=O)N[C@@H](Cc3c[nH]c4ccccc34)C(=O)N[C@@H](Cc3ccccc3)C(=O)N[C@H](Cc3ccccc3)CNC2=O)CC1,0.0501 nM (antagonist),9.5,
O=C1C[C@@H](NC(=O)CN2CCC(N3CC[S+]([O-])CC3)CC2)C(=O)NC[C@@H](Cc2ccccc2)NC(=O)[C@H](Cc2ccccc2)NC(=O)[C@H](Cc2c[nH]c3ccccc23)N1,0.251 nM (antagonist),9,
O=C1C[C@@H](N2CCC(N3CCOCC3)CC2)C(=O)NC[C@@H](Cc2ccccc2)NC(=O)[C@H](Cc2ccccc2)NC(=O)[C@H](Cc2c[nH]c3ccccc23)N1,0.2 nM (antagonist),8.9,

# Now from value to molecule:
Ki [1],pKb [2],pKb [3],Structure (SMILES)
0.2 nM (antagonist),9,,CN1CCC(N[C@@H]2CC(=O)N[C@@H](Cc3c[nH]c4ccccc34)C(=O)N[C@@H](Cc3ccccc3)C(=O)N[C@H](Cc3ccccc3)CNC2=O)CC1
2 nM (antagonist),8.1,,CC(=O)N[C@@H](CN[C@@H]1CC(=O)N[C@@H](Cc2c[nH]c3ccccc23)C(=O)N[C@@H](Cc2ccccc2)C(=O)N[C@H](Cc2ccccc2)CNC1=O)[C@@H](O)[C@H](O)[C@H](O)CO
0.631 nM (antagonist),8.5,,O=C1C[C@@H](NC[C@H](O)[C@@H](O)[C@@H](O[C@H]2O[C@H](CO)[C@@H](O)[C@H](O)[C@H]2O)[C@H](O)CO)C(=O)NC[C@@H](Cc2ccccc2)NC(=O)[C@H](Cc2ccccc2)NC(=O)[C@H](Cc2c[nH]c3ccccc23)N1
,,7.7,N[C@H]1CC(=O)NC[C@@H](Cc2ccccc2)NC(=O)[C@H](Cc2ccccc2)NC(=O)[C@H](Cc2c[nH]c3ccccc23)NC1=O
3.98 nM (antagonist),8.7,,O=C1CC(NC(=O)[C@@H](O)[C@H](O)[C@@H](O[C@@H]2O[C@H](CO)[C@H](O)[C@H](O)[C@H]2O)[C@@H](O)CO)C(=O)NC[C@@H](Cc2ccccc2)NC(=O)[C@H](Cc2ccccc2)NC(=O)[C@H](Cc2c[nH]c3ccccc23)N1 (stereo partly specified)
,8.5,,O=C1C[C@@H](NC(=O)CN2CCOCC2)C(=O)NC[C@@H](Cc2ccccc2)NC(=O)[C@H](Cc2ccccc2)NC(=O)[C@H](Cc2c[nH]c3ccccc23)N1
1.26 nM (antagonist),8.2,,O=C1C[C@@H](NC[C@H](O)[C@@H](O)[C@H](O[C@@H]2O[C@H](CO)[C@H](O)[C@H](O)[C@H]2O)[C@H](O)CO)C(=O)NC[C@@H](Cc2ccccc2)NC(=O)[C@H](Cc2ccccc2)NC(=O)[C@H](Cc2c[nH]c3ccccc23)N1
0.158 nM (antagonist),9.3,,O=C1C[C@@H](NC2CCS(=O)(=O)CC2)C(=O)NC[C@@H](Cc2ccccc2)NC(=O)[C@H](Cc2ccccc2)NC(=O)[C@H](Cc2c[nH]c3ccccc23)N1
0.126 nM (antagonist),9.1,,O=C1C[C@@H](NC(=O)CN2CCC(O)CC2)C(=O)NC[C@@H](Cc2ccccc2)NC(=O)[C@H](Cc2ccccc2)NC(=O)[C@H](Cc2c[nH]c3ccccc23)N1
1.58 nM (antagonist),7.6,,"CC(=O)N[C@H]1[C@H](NC(=O)CCC(=O)N[C@@H]2CC(=O)N[C@@H](Cc3c[nH]c4ccccc34)C(=O)N[C@@H](Cc3ccccc3)C(=O)N[C@H](Cc3ccccc3)CNC2=O)O[C@H](CO)C(O)[C@@H]1O (single isomer, unassigned)"
0.0251 nM (antagonist),9.1,,O=C1C[C@@H](NC2CC[S+]([O-])CC2)C(=O)NC[C@@H](Cc2ccccc2)NC(=O)[C@H](Cc2ccccc2)NC(=O)[C@H](Cc2c[nH]c3ccccc23)N1 (stereo partly specified)
0.316 nM (antagonist),8.9,,O=C1C[C@@H](NC(=O)CN2CCC[C@H]2CO)C(=O)NC[C@@H](Cc2ccccc2)NC(=O)[C@H](Cc2ccccc2)NC(=O)[C@H](Cc2c[nH]c3ccccc23)N1
0.398 nM (antagonist),8.8,,O=C1C[C@@H](NC[C@H](O)[C@@H](O)[C@H](O)[C@H](O)CO)C(=O)NC[C@@H](Cc2ccccc2)NC(=O)[C@H](Cc2ccccc2)NC(=O)[C@H](Cc2c[nH]c3ccccc23)N1
0.501 nM (antagonist),8.5,,O=C1C[C@@H](NC[C@H](O)[C@H](O)[C@@H](O[C@H]2O[C@H](CO)[C@@H](O[C@@H]3O[C@@H](CO)[C@H](O)[C@@H](O)[C@@H]3O)[C@H](O)[C@H]2O)[C@H](O)CO)C(=O)NC[C@@H](Cc2ccccc2)NC(=O)[C@H](Cc2ccccc2)NC(=O)[C@H](Cc2c[nH]c3ccccc23)N1
25.1 nM (antagonist),7.7,,CC(=O)N[C@@H]1[C@@H](O)[C@H](O)[C@@H](CO)O[C@H]1NC(=O)C[C@H](NC(C)=O)C(=O)N[C@@H]1CC(=O)N[C@@H](Cc2c[nH]c3ccccc23)C(=O)N[C@@H](Cc2ccccc2)C(=O)N[C@H](Cc2ccccc2)CNC1=O
0.1 nM (antagonist),7.8,,O=C1C[C@@H](NC2CCSCC2)C(=O)NC[C@@H](Cc2ccccc2)NC(=O)[C@H](Cc2ccccc2)NC(=O)[C@H](Cc2c[nH]c3ccccc23)N1
